By MIC is commonly meant the smallest concentration in the dilution series that meets the test's criterion for growth inhibition. What is called ED50 is the dose at which the effect has come halfway, by size or by number of responders. Usually AUC stands for concentration integrated over time. The low end stands for less exposure, the high end for more exposure.

In brackets after ≈: the same amount, converted by molar mass.

Data on seven molecules can be found in ChEMBL document CHEMBL1128288, “7-Azetidinylquinolones as antibacterial agents. 3. Synthesis, properties and structure-activity relationships of the stereoisomers containing a 7-(3-amino-2-methyl-1-azetidinyl) moiety” (J Med Chem, 1995).

The test system of one series is Bacillus cereus. As to the kind of experiment: In vitro antibacterial activity measured as minimum inhibitory concentration was evaluated on Bacillus cereus ATCC 11778 (Bc). The format is functional. As to conditions: Bacillus cereus, ATCC 11778; read-out: MIC. In outline:
(§1)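 Serial 2-fold agar dilution in Mueller Hinton medium, run side by side with reference quinolones. Inoculum 10^5 cfu/mL; compound range 0.007–16 µg/mL.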

The subject of series [1] is Pseudomonas aeruginosa. As to the kind of experiment: In vivo efficacy as ED50 against Pseudomonas aeruginosa HS-116 by oral administration in mice. As to conditions: Pseudomonas aeruginosa, po; read-out: ED50. The format is functional. In outline: (§2)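 Mice, 4 groups of 10, infected intraperitoneally with slightly more than the LD100 of the organism. A single oral dose was given immediately after infection, with four doses (one per group) chosen from in vitro activity. Survival was scored after one week. ED50 (total dose, mg/kg, protecting 50%) was interpolated among group survival rates.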

The test system of series [2] is Pseudomonas aeruginosa. As to the kind of experiment: In vitro antibacterial activity measured as minimum inhibitory concentration was evaluated on Pseudomonas aeruginosa ATCC 10145 (Pa). The format is functional. As to conditions: Pseudomonas aeruginosa, ATCC 10145; read-out: MIC. In outline:
as §1

In another series the test system is Bacillus subtilis. Nature of the series: In vitro antibacterial activity measured as minimum inhibitory concentration was evaluated on Bacillus subtilis ATCC 6633(Bs). The format is functional. As to conditions: Bacillus subtilis, ATCC 6633; read-out: MIC. In outline: as §1
Series [3] concerns Staphylococcus aureus. As to the kind of experiment: In vivo efficacy as ED50 against Staphylococcus aureus HS-93 by oral administration in mice. The format is functional. As to conditions: Staphylococcus aureus, po; read-out: ED50. In outline:
as §2

For the next series, the system named is Enterococcus faecalis. Nature of the series: In vitro antibacterial activity measured as minimum inhibitory concentration was evaluated on Streptococcus faecalis ATCC 10541 (Sf). The format is functional. As to conditions: Enterococcus faecalis, ATCC 10541; read-out: MIC. In outline: as §1
For the next series, the system named is Klebsiella pneumoniae. As to the kind of experiment: In vitro antibacterial activity measured as minimum inhibitory concentration was evaluated on klebsiella pneumoniae ATCC 10031 (Kp). The format is functional. As to conditions: Klebsiella pneumoniae, ATCC 10031; read-out: MIC. In outline:
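Serial 2-fold agar dilution in Mueller Hinton medium, run side by side with reference quinolones.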

The conditions of series [4]: mouse, in vivo, po, 50 mg/kg.
For series [5], the system named is Escherichia coli. As to the kind of experiment: In vivo efficacy as ED50 against Escherichia coli HM-42 by oral administration in mice. As to conditions: Escherichia coli, po; read-out: ED50. The format is functional. In outline: as §2
For another series, the system named is Morganella morganii. As to the kind of experiment: In vitro antibacterial activity measured as minimum inhibitory concentration was evaluated on morganella morganii ATCC 8019 (Mm). It is filed as functional. As to conditions: Morganella morganii, ATCC 8019; read-out: MIC. In outline: as §1
Series [6] concerns Staphylococcus aureus. Nature of the series: In vitro antibacterial activity measured as minimum inhibitory concentration was evaluated on Staphylococcus aureus ATCC 25178 (Sa). It is filed as functional. As to conditions: Staphylococcus aureus, ATCC 25178; read-out: MIC. In outline: as §1
Series [7] deals with Escherichia coli. Nature of the series: In vitro antibacterial activity measured as minimum inhibitory concentration, was evaluated on Escherichia coli ATCC 23559(Ec). The format is functional. As to conditions: Escherichia coli, ATCC 23559; read-out: MIC. In outline:
as §1

The subject of the next series is Proteus vulgaris. Nature of the series: In vitro antibacterial activity measured as minimum inhibitory concentration was evaluated on proteus vulgaris ATCC 8427 (Pv). It is filed as functional. As to conditions: Proteus vulgaris, ATCC 8427; read-out: MIC. In outline:
as §1

Another series has as its system Enterobacter cloacae. Nature of the series: In vitro antibacterial activity measured as minimum inhibitory concentration, was evaluated on Enterobacter cloacae ATCC 23355 (Ecl). It is filed as functional. As to conditions: Enterobacter cloacae, ATCC 23355; read-out: MIC.
Series [8] has as its system Staphylococcus epidermidis. As to the kind of experiment: In vitro antibacterial activity measured as minimum inhibitory concentration was evaluated on Staphylococcus epidermidis ATCC 155-1 (Se). The format is functional. As to conditions: Staphylococcus epidermidis, ATCC 155-1; read-out: MIC. In outline:
as §1

`C[C@@H]1[C@@H](N)CN1c1c(F)cc2c(=O)c(C(=O)O)cn(-c3ccc(F)cc3)c2c1F`: the MIC was 0.12 µg/mL (≈ 0.298 µM) in the series with Bacillus cereus; 0.5 µg/mL (≈ 1.24 µM) in the series on Pseudomonas aeruginosa [2]; 0.06 µg/mL (≈ 0.149 µM) with Bacillus subtilis; 1 µg/mL (≈ 2.48 µM) in the series on Enterococcus faecalis; 0.015 µg/mL (≈ 0.0372 µM) with Klebsiella pneumoniae; 0.12 µg/mL (≈ 0.298 µM) in the series with Morganella morganii. Besides, the MIC with Staphylococcus aureus [6] came out at 0.12 µg/mL (≈ 0.298 µM); with Escherichia coli [7], 0.06 µg/mL (≈ 0.149 µM); in the series on Proteus vulgaris, 0.25 µg/mL (≈ 0.62 µM); with Enterobacter cloacae, 0.015 µg/mL (≈ 0.0372 µM); in series [8] it was 0.25 µg/mL (≈ 0.62 µM). Moreover, the ED50 with Pseudomonas aeruginosa [1] was determined as 53 mg/kg; in the series with Staphylococcus aureus [3], 4.8 mg/kg; in the series with Escherichia coli [5], 2.1 mg/kg. Further, in series [4], the AUC turned out to be 40900 ng·h/mL.
In the case of `C[C@H]1[C@H](N)CN1c1c(F)cc2c(=O)c(C(=O)O)cn(C3CC3)c2c1Cl` (single isomer, unassigned), the MIC with Bacillus cereus, with Bacillus subtilis, in the series with Enterococcus faecalis, with Klebsiella pneumoniae, in the series with Morganella morganii and in the series with Staphylococcus aureus [6] was 0.015 µg/mL (≈ 0.041 µM) throughout. In addition, the MIC (in the series with Escherichia coli [7]; in the series with Proteus vulgaris; in the series on Enterobacter cloacae; in series [8]) was 0.015 µg/mL (≈ 0.041 µM) each time. For the same molecule, the results for the 50% effective dose (ED50) in the series on Pseudomonas aeruginosa [1], in the series with Staphylococcus aureus [3] and with Escherichia coli [5] were 36 mg/kg, 3.6 mg/kg and 2.1 mg/kg, respectively. This molecule registered an AUC in series [4] of 5200 ng·h/mL.
In the case of `C[C@H]1[C@H](N)CN1c1nc2c(cc1F)c(=O)c(C(=O)O)cn2-c1ccc(F)cc1F` (single isomer, unassigned), the MIC turned out to be 0.06 µg/mL (≈ 0.148 µM) with Bacillus cereus; 0.5 µg/mL (≈ 1.24 µM) with Pseudomonas aeruginosa [2]; 0.015 µg/mL (≈ 0.0371 µM) in the series on Bacillus subtilis; 0.5 µg/mL (≈ 1.24 µM) in the series with Enterococcus faecalis; 0.015 µg/mL (≈ 0.0371 µM) in the series on Klebsiella pneumoniae; 0.06 µg/mL (≈ 0.148 µM) in the series on Staphylococcus aureus [6]. Also, the MIC came out at 0.06 µg/mL (≈ 0.148 µM) in the series on Escherichia coli [7], 0.5 µg/mL (≈ 1.24 µM) in the series with Proteus vulgaris, 0.06 µg/mL (≈ 0.148 µM) in the series on Enterobacter cloacae and 0.12 µg/mL (≈ 0.297 µM) in series [8]. The median effective dose (ED50) with Pseudomonas aeruginosa [1] stood at 156 mg/kg; in the series on Staphylococcus aureus [3], 6.6 mg/kg; in the series with Escherichia coli [5], 4.2 mg/kg. The molecule also yielded an AUC in series [4] of 38200 ng·h/mL.
Take `C[C@H]1[C@H](N)CN1c1c(F)cc2c(=O)c(C(=O)O)cn(C3CC3)c2c1F` (single isomer, unassigned): the ED50 is 18 mg/kg in the series with Pseudomonas aeruginosa [1], 3.5 mg/kg in the series with Staphylococcus aureus [3] and 1 mg/kg with Escherichia coli [5]. For the same molecule, the MIC with Bacillus subtilis, in the series with Klebsiella pneumoniae, in the series with Morganella morganii, with Staphylococcus aureus [6], in the series with Escherichia coli [7] and in the series on Enterobacter cloacae was 0.015 µg/mL (≈ 0.0429 µM) each time. In series [8], the MIC came out at 0.015 µg/mL (≈ 0.0429 µM). Further, the AUC in series [4] is 21800 ng·h/mL.
`C[C@H]1[C@H](N)CN1c1cc2c(cc1F)c(=O)c(C(=O)O)cn2C1CC1` (single isomer, unassigned): the MIC is 0.015 µg/mL (≈ 0.0453 µM) in the series on Bacillus cereus; 0.12 µg/mL (≈ 0.362 µM) in the series with Pseudomonas aeruginosa [2]; 0.015 µg/mL (≈ 0.0453 µM) in the series on Bacillus subtilis; 0.12 µg/mL (≈ 0.362 µM) in the series on Enterococcus faecalis; 0.015 µg/mL (≈ 0.0453 µM) in the series on Klebsiella pneumoniae; 0.015 µg/mL (≈ 0.0453 µM) in the series with Morganella morganii. In addition, the MIC with Staphylococcus aureus [6] amounted to 0.06 µg/mL (≈ 0.181 µM); with Escherichia coli [7] it was 0.015 µg/mL (≈ 0.0453 µM); in the series with Enterobacter cloacae, 0.015 µg/mL (≈ 0.0453 µM); in series [8], 0.06 µg/mL (≈ 0.181 µM). Moreover, the median effective dose (ED50) in the series on Pseudomonas aeruginosa [1] amounted to 100 mg/kg; with Staphylococcus aureus [3], 17 mg/kg; in the series on Escherichia coli [5] it was 2.9 mg/kg. Also, the area under the curve (AUC) in series [4] amounted to 4000 ng·h/mL.
Turning to `O=C(O)c1cn(C2CC2)c2cc(N3CCNCC3)c(F)cc2c1=O` [CIPROFLOXACIN], the 50% effective dose (ED50) in the series on Pseudomonas aeruginosa [1] stood at 70 mg/kg; in the series on Escherichia coli [5], 3 mg/kg. Moreover, in series [4], the AUC came to 2300 ng·h/mL.
For the molecule `C[C@H]1COc2c(N3CCN(C)CC3)c(F)cc3c(=O)c(C(=O)O)cn1c23.C[C@H]1COc2c(N3CCN(C)CC3)c(F)cc3c(=O)c(C(=O)O)cn1c23.O` [LEVOFLOXACIN], the MIC was 0.25 µg/mL in the series with Bacillus cereus; 0.5 µg/mL in the series on Pseudomonas aeruginosa [2]; 0.03 µg/mL with Bacillus subtilis; 0.25 µg/mL in the series with Enterococcus faecalis; 0.03 µg/mL in the series with Klebsiella pneumoniae; 0.03 µg/mL in the series on Morganella morganii. For the same molecule, the MIC in the series with Staphylococcus aureus [6] was determined as 0.25 µg/mL; in the series with Proteus vulgaris, 0.5 µg/mL; in the series on Enterobacter cloacae it was 0.03 µg/mL; in series [8] it was 0.12 µg/mL. The results for the ED50 in the series on Pseudomonas aeruginosa [1], in the series with Staphylococcus aureus [3] and in the series on Escherichia coli [5] were 109 mg/kg, 14 mg/kg and 5 mg/kg, respectively. This molecule displayed an AUC in series [4] of 10200 ng·h/mL.
